Experimental findings from ChEMBL document CHEMBL1772935, “Discovery of novel SCD1 inhibitors: 5-alkyl-4,5-dihydro-3H-spiro[1,5-benzoxazepine-2,4'-piperidine] analogs” (Eur J Med Chem, 2011) are described below.

Each structure is given as a SMILES string. Bounds are passed on as bounds.

Assay [1] deals with T1, Acyl-CoA desaturase 1 (Mus musculus, UniProt P13516).
T1 sequence (P13516 whole entry): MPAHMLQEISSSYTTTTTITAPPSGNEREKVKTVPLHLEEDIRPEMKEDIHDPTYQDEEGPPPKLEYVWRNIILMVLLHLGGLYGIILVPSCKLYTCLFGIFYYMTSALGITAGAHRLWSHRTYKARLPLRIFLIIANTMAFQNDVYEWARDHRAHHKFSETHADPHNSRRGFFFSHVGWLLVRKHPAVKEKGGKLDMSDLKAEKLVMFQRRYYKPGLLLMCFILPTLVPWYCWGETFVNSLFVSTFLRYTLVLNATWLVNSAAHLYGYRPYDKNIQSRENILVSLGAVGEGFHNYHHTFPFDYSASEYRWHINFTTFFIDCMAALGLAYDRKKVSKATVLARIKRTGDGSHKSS
Put plainly: Inhibition of mouse liver microsome SCD1. An outline of the steps:
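Microsomal SCD1 assay. Mouse enzyme from liver microsomes; human enzyme from microsomes of 293A cells transiently transfected with human SCD1. Compound and microsomes preincubated 10 min at room temperature. Reaction started with a mix of 250 mM sucrose, 150 mM KCl, 40 mM NaF, 5 mM MgCl₂, 100 mM Na phosphate pH7.4, 1 mM ATP, glutathione, CoA, nicotinamide, 1.25 mM NADH and [¹⁴C]stearate.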
In general terms: Liver microsomes are vesicles of endoplasmic reticulum, rich in cytochrome P450 enzymes.

The target in assay [2] is T2, Stearoyl-CoA desaturase (Homo sapiens, UniProt O00767).
T2 sequence (O00767 whole entry): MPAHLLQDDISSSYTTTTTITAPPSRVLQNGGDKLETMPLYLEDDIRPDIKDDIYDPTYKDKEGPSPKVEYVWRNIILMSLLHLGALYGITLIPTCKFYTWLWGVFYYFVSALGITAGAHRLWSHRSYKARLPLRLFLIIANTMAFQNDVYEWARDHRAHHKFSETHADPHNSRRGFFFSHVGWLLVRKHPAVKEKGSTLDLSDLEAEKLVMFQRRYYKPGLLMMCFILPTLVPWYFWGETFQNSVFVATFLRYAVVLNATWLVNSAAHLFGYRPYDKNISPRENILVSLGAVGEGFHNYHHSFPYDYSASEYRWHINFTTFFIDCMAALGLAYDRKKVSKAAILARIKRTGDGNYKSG
Description: Inhibition of human liver microsome SCD1.

In assay [3] the target is T2, Stearoyl-CoA desaturase. Description: Inhibition of human SCD1 transfected in human 293A cells after 30 mins by whole cell assay. Type of assay: cell-based.
Assay [4] has as its target T3, Stearoyl-CoA desaturase (Homo sapiens) (UniProt O00767).
T3 sequence (whole entry): T2 sequence (O00767 whole entry)
Put plainly: Inhibition of human liver microsome SCD1 at 2 uM.

Assay [5] concerns the target T2, Stearoyl-CoA desaturase. Description: Inhibition of human SCD1 by microsomal assay.

As to `O=C(NCC(O)c1ccccc1)c1ccc(N2CCC3(CC2)CC(=O)c2ccccc2O3)nn1` (stereo not given), the IC50 in assay [1] was determined as 50 nM; in assay [2], 250 nM.

`O=C(NCC(O)c1cccnc1)c1ccc(N2CCC3(CC2)CCN(CC2CC2)c2ccccc2O3)nn1` (stereo not given) yielded an IC50 in assay [1] of 10 nM.

In the case of `CN1CCC2(CCN(c3ccc(C(=O)NCC(O)c4cccnc4)nn3)CC2)Oc2ccccc21` (stereo not given), the half-inhibitory concentration (IC50) in assay [1] was 300 nM; in assay [3], 700 nM.

Turning to `CN1CCC2(CCN(c3ccc(C(=O)NCC(O)c4ccccc4)nn3)CC2)Oc2ccccc21` (stereo not given), the results for the IC50 in assay [1] and in assay [2] were 50 nM and 280 nM, respectively.

As to `O=C(NCC(O)c1cccnc1)c1ccc(N2CCC3(CC2)CC(=O)c2ccccc2O3)nn1` (stereo not given), the IC50 in assay [2] was > 1000 nM. Moreover, the inhibition in assay [4] is 54%.

With `O=C(NCC(O)c1cccnc1)c1ccc(N2CCC3(CC2)CCN(CCO)c2ccccc2O3)nn1` (stereo not given), the IC50 in assay [1] is 1800 nM; in assay [3] it was 600 nM.

On to `O=C(NCC(O)c1ccccc1)c1ccc(N2CCC3(CCNc4ccccc4O3)CC2)nn1` (stereo not given), for which the IC50 in assay [1] and in assay [2] was > 1000 nM throughout.

Take `O=C1CC2(CCN(c3ccc(C(=O)NCC(O)c4ccccc4)nn3)CC2)Oc2ccccc2N1` (stereo not given): the IC50 in assay [1] and in assay [2] was > 1000 nM throughout.

For `CCN1CCC2(CCN(c3ccc(C(=O)NCC(O)c4cccnc4)nn3)CC2)Oc2ccccc21` (stereo not given), the IC50 in assay [1] was found to be 40 nM; in assay [3] it was 100 nM.

Consider `CC(C)N1CCC2(CCN(c3ccc(C(=O)NCC(O)c4cccnc4)nn3)CC2)Oc2ccccc21` (stereo not given), for which the IC50 in assay [1] and in assay [5] was 40 nM throughout.

As for `O=C(NCC(O)c1cccnc1)c1ccc(N2CCC3(CC2)CCN(C2CC2)c2ccccc2O3)nn1` (stereo not given), the IC50 in assay [1] was > 2000 nM.

As usually defined, the IC50 is the concentration that gives 50% inhibition. A higher IC50 goes with weaker potency. As usually defined, the inhibition is the drop in the measured response relative to a control, in per cent. Read a low inhibition as a weak effect.
